Reference: PubChem BioAssay
Active and inactive are the calls of the source.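 Rule for the calls, unless noted: active = viability at or below 10% of carrier control in both of two separate runs; inconclusive = viability at or below 10% in only one of the two runs; inactive = the rest.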

How the values were obtained:
[1] = reducers of endogenous Her2 protein level, primary screen, SKBR3 breast tumor cells, AlphaScreen, ATP viability (AID 461;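 active = Her2 level under about 52% in both replicate screens, with viability over 70% of control, limit read from the data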;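 for Her2 level: lower value means less Her2 protein in the cells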;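 for viability: percent of carrier control wells set as 100% viability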); conditions: 18-24 h, measured here: SKBR3 viability, ATP luminescence, at 10 µM
[2] = target: Receptor tyrosine-protein kinase erbB-2 (Homo sapiens) (UniProt P04626); experiment: as above; conditions: 18-24 h, at 10 µM, stronger effect = lower value
[3] = SK-BR-3 cell growth inhibitors, pilot screen, 24 h, human (AID 572); conditions: SK-BR-3 viability, CellTiter-Glo luminescence, at 10 µM, stronger effect = lower value;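 note: compound exposure lasted between 18 and 24 h rather than exactly 24 h; 100% = carrier-treated control wells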
[4] = HUVEC growth inhibition – cell-based, human, primary screen (AID 575;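 active = viability at or below 30% in both replicate assays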;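 note: 100% = median of untreated cell wells with 0.1% DMSO on each plate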); conditions: HUVEC proliferation, CellTiter-Glo luminescence, 72 h; at 10 µM; stronger effect = lower value
Summary of the method: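 Test system: primary human umbilical vein endothelial cells. Quantity: 1250 cells/well. Compound: single 10 µM dose, 0.1% DMSO, from 5x medium stock. Timing: 72 h treatment at 37 °C. Detection: ATP-based CellTiter-Glo luminescent read. Benchmarks: vehicle and MePR control wells. Format: 384-well plates coated with collagen.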

[5] = growth inhibitors of H69AR lung tumor, primary screen, human, duplicate replicates (AID 580;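 active = viability at or under a set limit in both replicates, limit being median viability minus 3 SD, cut at about 48% in these data, passing the limit was not always enough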;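 note: 100% = mean luminescence of untreated wells and 0% = no signal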); conditions: H69AR lung tumor cells viability, ATP luminescence, 72 h; at 10 µM; stronger effect = lower value
[6] = reversal of MRP1-mediated doxorubicin resistance, pilot screen, H69AR cells, doxorubicin co-treatment (AID 601;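 active = viability loss from added drug above about 55%, and viability with drug at most 40%, in both replicates, limit read from the data, passing the limit was not always enough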); conditions: CellTiter-Glo, 72 h, at 10 µM; for differential viability (reversal): stronger effect = higher value
[7] = 384-well plate pilot, post-Golgi transport modulator project, inhibition of yeast transport mutant growth (AID 636; in the data active = inhibition above about 31%); conditions: absorbance 615 nm, about 18 h, stronger effect = higher value
[8] = growth suppression of yeast trafficking mutant, preliminary HTS, modulators of trafficking downstream of Golgi apparatus project, 1536-format plate, OD 615 nm (AID 637; in the data active = inhibition above about 30%); conditions: yeast transport mutant growth, absorbance 615 nm, 18 h; stronger effect = higher value
[9] = H69AR cells + 2 uM doxorubicin, measured here: viability with 2 uM doxorubicin, stronger effect = lower value
[10] = H69AR cells, compound alone cytotoxicity

Sequence of Receptor tyrosine-protein kinase erbB-2 (Homo sapiens) (P04626 whole entry, looked up): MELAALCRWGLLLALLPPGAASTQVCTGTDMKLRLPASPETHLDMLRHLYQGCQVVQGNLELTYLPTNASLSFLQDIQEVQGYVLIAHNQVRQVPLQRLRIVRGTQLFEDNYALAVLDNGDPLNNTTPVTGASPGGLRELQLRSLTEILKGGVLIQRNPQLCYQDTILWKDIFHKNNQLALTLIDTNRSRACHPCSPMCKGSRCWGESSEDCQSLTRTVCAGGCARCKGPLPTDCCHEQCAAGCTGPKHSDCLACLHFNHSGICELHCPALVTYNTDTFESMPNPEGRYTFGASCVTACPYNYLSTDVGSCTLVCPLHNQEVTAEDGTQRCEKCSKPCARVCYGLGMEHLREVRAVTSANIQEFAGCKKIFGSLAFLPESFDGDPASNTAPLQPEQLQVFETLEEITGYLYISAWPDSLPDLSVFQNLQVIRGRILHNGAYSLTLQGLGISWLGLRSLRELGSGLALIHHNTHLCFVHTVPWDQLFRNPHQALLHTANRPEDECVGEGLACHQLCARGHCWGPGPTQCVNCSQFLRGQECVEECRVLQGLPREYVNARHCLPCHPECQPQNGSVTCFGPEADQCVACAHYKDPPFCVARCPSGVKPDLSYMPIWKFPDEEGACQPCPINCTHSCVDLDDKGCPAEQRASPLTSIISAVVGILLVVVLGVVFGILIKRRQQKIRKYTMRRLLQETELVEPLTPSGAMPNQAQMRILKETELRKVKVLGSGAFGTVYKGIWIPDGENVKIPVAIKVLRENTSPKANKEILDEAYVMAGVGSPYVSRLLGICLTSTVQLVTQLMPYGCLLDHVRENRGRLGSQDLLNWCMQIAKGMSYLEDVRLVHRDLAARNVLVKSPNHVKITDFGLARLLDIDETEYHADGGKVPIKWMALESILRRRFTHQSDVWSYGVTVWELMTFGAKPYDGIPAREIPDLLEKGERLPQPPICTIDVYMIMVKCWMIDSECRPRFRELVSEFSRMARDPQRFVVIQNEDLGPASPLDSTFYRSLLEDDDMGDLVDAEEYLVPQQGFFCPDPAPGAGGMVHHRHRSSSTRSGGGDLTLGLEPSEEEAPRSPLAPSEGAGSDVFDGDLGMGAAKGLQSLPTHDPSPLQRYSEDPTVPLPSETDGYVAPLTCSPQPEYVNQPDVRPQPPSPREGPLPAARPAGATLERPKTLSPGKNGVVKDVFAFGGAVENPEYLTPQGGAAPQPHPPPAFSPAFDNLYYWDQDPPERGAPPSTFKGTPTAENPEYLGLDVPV

| SMILES | viability [1] | Her2 level [2] | viability [3] | viability [4] | viability [5] | differential viability (reversal) ([6]; H69AR cells + 2 uM doxorubicin) | viability [6, 9] | viability [6, 10] | inhibition [7] | inhibition [8] |
| --- | --- | --- | --- | --- | --- | --- | --- | --- | --- | --- |
| COC(=O)c1sc(S(=O)(=O)Nc2ccc3cn[nH]c3c2)c(C(=O)OC)c1C | 97% | 93.5% (inactive) | 97% (inactive) | 77.6% (inactive) | 78.2% (inactive) | -12.4% (inactive) | 90.6% | 78.2% | -2.5% (inactive) | -6.55% (inactive) |
| CCOc1ccc(N(CC)C(=O)COc2cc(=O)n(C)c3ccccc23)cc1 | 84.5% | 86% (inactive) | 84.5% (inactive) | 93.6% (inactive) | 86.1% (inactive) | -2.48% (inactive) | 88.6% | 86.1% | -3.07% (inactive) | 0.98% (inactive) |
| CCc1nc2c(cnn2-c2ccc(Cl)cc2)c(=O)n1-c1ccc2c(c1)OCCO2 | 90% | 86.5% (inactive) | 90% (inactive) | 83.3% (inactive) | 83.6% (inactive) | -4.38% (inactive) | 88% | 83.6% | 0.79% (inactive) | -5.97% (inactive) |
| COC(=O)c1ccc(-c2sc3nc(N4CCOCC4)c4c(c3c2N)CCCC4)o1 | 108% | 104% (inactive) | 108% (inactive) | 74.4% (inactive) | 91% (inactive) | -1.13% (inactive) | 92.2% | 91% | -4% (inactive) | 27.3% (inactive) |
| COc1ccc(CCNC(=O)c2ccc(N3CCCC3=O)cc2)cc1OC | 102% | 108% (inactive) | 102% (inactive) | 103% (inactive) | 92.1% (inactive) | 12.3% (inactive) | 79.8% | 92.1% | -5.84% (inactive) | 4.92% (inactive) |
| O=C(CCN1CCN(c2ccc(F)cc2)CC1)Nc1ccccc1F | 91.5% | 91% (inactive) | 91.5% (inactive) | 90.4% (inactive) | 86% (inactive) | -5.33% (inactive) | 91.3% | 86% | -5.73% (inactive) | 4.75% (inactive) |
| Cc1ccccc1CSCC(=O)c1c(N)n(C)c(=O)n(C)c1=O | 86.5% | 86.5% (inactive) | 86.5% (inactive) | 106% (inactive) | 93.5% (inactive) | -2.12% (inactive) | 95.6% | 93.5% | -2.37% (inactive) | -2.22% (inactive) |
| CC1=CC=CC2=NC(=O)CC(C)(C(=O)N(CC(=O)NC(C)C)C3CCCC3)N12 (stereo not given) | 101% | 100% (inactive) | 101% (inactive) | 96.5% (inactive) | 94% (inactive) | -6.48% (inactive) | 100% | 94% | -4% (inactive) | 0.16% (inactive) |
| COc1ccc(CCNC(=O)C2CCN(C(=O)N(C)C)CC2)cc1OC | 86.5% | 117% (inactive) | 86.5% (inactive) | 108% (inactive) | 92.8% (inactive) | 1.61% (inactive) | 91.2% | 92.8% | -2.05% (inactive) | -4.67% (inactive) |
| O=C(NCc1cccs1)C1CC(=O)N(c2ccccc2)C1 (stereo not given) | 96.5% | 105% (inactive) | 96.5% (inactive) | 123% (inactive) | 111% (inactive) | 9.26% (inactive) | 101% | 111% | -0.13% (inactive) | -2.3% (inactive) |
| COc1ccc(N2CCN(Cc3nc(-c4ccc(Cl)cc4Cl)no3)CC2)cc1 | 117% | 83.5% (inactive) | 117% (inactive) | 70.5% (inactive) | 91.5% (inactive) | 9.36% (inactive) | 82.2% | 91.5% | -4.68% (inactive) | -5.57% (inactive) |
| COc1cc(NS(=O)(=O)N2CCCC2)cc(OC)c1OC | 83.5% | 95.5% (inactive) | 83.5% (inactive) | 94.8% (inactive) | 92.2% (inactive) | 8.42% (inactive) | 83.8% | 92.2% | -7.57% (inactive) | -2.95% (inactive) |
| Cc1cc(Oc2ccccc2)nc(-c2ccccc2)n1 | 100% | 112% (inactive) | 100% (inactive) | 92.7% (inactive) | 99.1% (inactive) | 7.91% (inactive) | 91.2% | 99.1% | -1.17% (inactive) | -5.25% (inactive) |
| COc1ccccc1CN1CC(C(=O)N2CCN(c3ccc(F)cc3)CC2)CC1=O (stereo not given) | 92% | 86% (inactive) | 92% (inactive) | 98% (inactive) | 88.8% (inactive) | -3.51% (inactive) | 92.3% | 88.8% | -2.24% (inactive) | 11.5% (inactive) |
| Cc1ccc(NC(=O)c2ccc(NS(=O)(=O)c3c(C)noc3C)cc2)cc1C | 97% | 81.5% (inactive) | 97% (inactive) | 84.1% (inactive) | 95% (inactive) | 11.6% (inactive) | 83.4% | 95% | -2.24% (inactive) | -4.55% (inactive) |
| O=C(CSc1ccc(Cl)cc1)OCc1nnc(-c2ccccc2)o1 | 98% | 99% (inactive) | 98% (inactive) | 106% (inactive) | 109% (inactive) | 29.6% (inactive) | 79.5% | 109% | 0.53% (inactive) | -0.91% (inactive) |

| SMILES | viability [1] | Her2 level [2] | viability [3] | viability [4] | viability [5] | differential viability (reversal) ([6]; H69AR cells + 2 uM doxorubicin) | viability [6, 9] | viability [6, 10] | inhibition [7] | inhibition [8] |
| --- | --- | --- | --- | --- | --- | --- | --- | --- | --- | --- |
| CC1Cc2cc(/C(O)=C3/C(=O)C(=O)N(CCN4CCOCC4)C3c3cccc(O)c3)ccc2O1 (stereo not given) | 98.5% | 120% (inactive) | 98.5% (inactive) | 98.9% (inactive) | 106% (inactive) | 2.56% (inactive) | 104% | 106% | 3.2% (inactive) | -5.32% (inactive) |
| CCOc1ccccc1Nc1ncnc2ccccc12 | 101% | 81% (inactive) | 101% (inactive) | 78.4% (inactive) | 82% (inactive) | 1.99% (inactive) | 80% | 82% | -1.45% (inactive) | 0.18% (inactive) |
| Cc1ccc(N2C(=O)c3ccccc3C2Nc2cccnc2)nc1 (stereo not given) | 94% | 99.5% (inactive) | 94% (inactive) | 85.4% (inactive) | 83.3% (inactive) | -10.8% (inactive) | 94.1% | 83.3% | -2.18% (inactive) | -1.33% (inactive) |
| C=CCn1c(=O)[nH]c2cc(C(=O)N3CCN(c4cc(C)ccc4C)CC3)ccc2c1=O | 81.5% | 79.5% (inactive) | 81.5% (inactive) | 71.7% (inactive) | 41.3% (active) | 7.67% (inactive) | 33.6% | 41.3% | -6.76% (inactive) | -0.83% (inactive) |
| CCCCn1c(NCCC)nc2c1c(=O)[nH]c(=O)n2C | 96% | 80% (inactive) | 96% (inactive) | 113% (inactive) | 93.7% (inactive) | 12.8% (inactive) | 81% | 93.7% | -3.51% (inactive) | -0.66% (inactive) |
| Cn1c(=O)[nH]c(=O)c2c1nc(N(CCO)Cc1ccccc1)n2Cc1ccccc1Cl | 90.5% | 82.5% (inactive) | 90.5% (inactive) | 80.2% (inactive) | 81.6% (inactive) | 26% (inactive) | 55.6% | 81.6% | -5.47% (inactive) | 3.44% (inactive) |
| COC(=O)COc1ccc(S(=O)(=O)NCCC2=CCCCC2)cc1 | 99% | 83.5% (inactive) | 99% (inactive) | 10.6% (active) | 95% (inactive) | -3.67% (inactive) | 98.7% | 95% | 0% (inactive) | -1.13% (inactive) |
| COc1ccc(NC(=O)c2cc(C(C)C)on2)c(OC)c1 | 93.5% | 85.5% (inactive) | 93.5% (inactive) | 79.5% (inactive) | 88% (inactive) | -2.67% (inactive) | 90.6% | 88% | 0.51% (inactive) | -2% (inactive) |
| Cc1ccc(NC(=O)C2CCCN2S(=O)(=O)c2cccc3cccnc23)cc1F (stereo not given) | 98% | 97.5% (inactive) | 98% (inactive) | 102% (inactive) | 93.7% (inactive) | -6.31% (inactive) | 100% | 93.7% | -4% (inactive) | 3.93% (inactive) |
| O=C(c1ccco1)N1CCN(S(=O)(=O)c2ccc3c(c2)CCN3C(=O)C2CCC2)CC1 | 81.5% | 130% (inactive) | 81.5% (inactive) | 101% (inactive) | 95.6% (inactive) | 11.7% (inactive) | 83.9% | 95.6% | -1.71% (inactive) | -6.5% (inactive) |
| Cc1ccc(NC(=O)CSc2nnc(NC(=O)CN3CCOCC3)s2)cc1 | 102% | 82% (inactive) | 102% (inactive) | 98% (inactive) | 94.1% (inactive) | 9.71% (inactive) | 84.4% | 94.1% | -5.33% (inactive) | -2.46% (inactive) |
| CN(c1ccccc1C(N)=O)S(=O)(=O)c1ccccc1 | 105% | 86% (inactive) | 105% (inactive) | 101% (inactive) | 92.7% (inactive) | 7.05% (inactive) | 85.7% | 92.7% | -6.53% (inactive) | -0.48% (inactive) |
| COc1ccccc1NC(=O)C1=C(C)Nc2nnnn2C1c1ccccc1OC (stereo not given) | 94% | 76.5% (inactive) | 94% (inactive) | 113% (inactive) | 98.9% (inactive) | 10.4% (inactive) | 88.5% | 98.9% | -4.16% (inactive) | -1.5% (inactive) |
| COc1ccc(C(=O)N2CCSC2=S)cc1OC | 97.5% | 96% (inactive) | 97.5% (inactive) | 89.4% (inactive) | 82.1% (inactive) | -11.5% (inactive) | 93.6% | 82.1% | -2.21% (inactive) | -1.67% (inactive) |
| O=C(NC1CCCc2ccccc21)C1CCN(S(=O)(=O)c2cnc[nH]2)CC1 (stereo not given) | 104% | 100% (inactive) | 104% (inactive) | 102% (inactive) | 94.8% (inactive) | -11.3% (inactive) | 106% | 94.8% | -0.79% (inactive) | -3.87% (inactive) |
| CCOC(=O)c1cc(-c2ccco2)nc2c1c(C)nn2CCC#N | 96% | 101% (inactive) | 96% (inactive) | 98% (inactive) | 68.3% (inactive) | -16.2% (inactive) | 84.5% | 68.3% | 4.05% (inactive) | 3.97% (inactive) |
